Reference: PMC3227549 (Journal of natural products, 2010)
Entries after “also recorded” stand apart in the source; their conditions may differ.

Key:
[1] = system: voltage gated sodium channel (VGSC); settings: cited from earlier work
[2] = system: site 2 of the mammalian VGSC; settings: cited from earlier work
[3] = system: voltage gated sodium channel (VGSC); test: Sodium influx / activation of VGSC in neocortical neurons; format: cell-based; settings: mouse neocortical neurons
Outline: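 Primary neocortical neurons from embryonic day 16 Swiss-Webster mice were trypsin-dissociated, given 10 μM cytosine arabinoside on day 2, then Neurobasal/B-27 serum-free medium, and used at DIV 8–13. Cells were loaded for 1 h at 37 °C with 10 μM SBFI-AM and 0.02% Pluronic F-127, then washed in Locke's buffer. Ex 340/380 nm, em 505 nm, read every 5 s, with 60 s baseline before test compound addition. EC50 by nonlinear logistic regression.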

[4] = system: Neuro-2a mouse neuroblastoma cells; test: Cytotoxicity to Neuro-2a mouse neuroblastoma cells; format: cell-based
[5] = system: spontaneous Ca2+ oscillations in neocortical neurons; test: Suppression of spontaneous Ca2+ oscillations; format: cell-based, mouse
[6] = system: H-460 human lung adenocarcinoma cells; test: Cytotoxicity to H-460 human lung adenocarcinoma cells; format: cell-based
brine shrimp = test: Brine shrimp toxicity assay; format: in vivo; settings: pure compound

| Structure (SMILES) | kind of agonism in stimulation of sodium influx in neocortical neurons [1] | inhibition of binding of [3H]batrachotoxin to site 2 of the mammalian VGSC [2] | stimulated sodium influx, EC50 [3] | Neuro-2a (IC50 μM) [4] | suppressed spontaneous Ca2+ oscillations, EC50 [5] | H-460 (IC50 μM) [6] | LC50 in the brine shrimp toxicity assay (brine shrimp) |
| --- | --- | --- | --- | --- | --- | --- | --- |
| CCC[C@@H](C)[C@H](O)[C@H](C)[C@H]1OC(=O)[C@H]([C@@H](C)O)NC(=O)[C@H](C(C)C)OC(=O)[C@H](C)[C@H](O)[C@H]([C@@H](C)CC)NC(=O)[C@@]2(C)CSC(=N2)[C@@]2(C)CSC(=N2)c2csc(n2)C[C@H](OC)[C@@H]1C [Compound 1, hoiamide A] | partial agonist | inhibits the binding |  |  |  |  |  |
| CCC[C@@H](C)[C@H](O)[C@H](C)[C@@H](O)[C@@H](C)[C@H](Cc1nc(C2=N[C@@](C)(C3=N[C@@](C)(C(=O)N[C@H]([C@@H](O)[C@@H](C)C(=O)OCC)[C@@H](C)CC)CS3)CS2)cs1)OC [Compound 3, hoiamide C] |  |  | no significant effects; also recorded: no significant pharmacological activity | Inactive | no significant effects; also recorded: no significant pharmacological activity | Inactive | 1300 nM |
| CCC[C@@H](C)[C@H](O)[C@H](C)[C@H]1OC(=O)[C@H]([C@@H](C)O)NC(=O)[C@H]([C@@H](C)CC)OC(=O)[C@H](C)[C@H](O)[C@H]([C@@H](C)CC)NC(=O)[C@@]2(C)CSC(=N2)[C@@]2(C)CSC(=N2)c2csc(n2)C[C@H](OC)[C@@H]1C [Compound 2, hoiamide B] |  |  |  | Inactive |  |  |  |
